The record followed here is ChEMBL document CHEMBL3525903 (Drug Metab Dispos, 2013).

In data set [1] the target is T1, Organic anion transporter 3 (Homo sapiens, UniProt Q8TCC7).
T1 sequence (Q8TCC7 whole entry): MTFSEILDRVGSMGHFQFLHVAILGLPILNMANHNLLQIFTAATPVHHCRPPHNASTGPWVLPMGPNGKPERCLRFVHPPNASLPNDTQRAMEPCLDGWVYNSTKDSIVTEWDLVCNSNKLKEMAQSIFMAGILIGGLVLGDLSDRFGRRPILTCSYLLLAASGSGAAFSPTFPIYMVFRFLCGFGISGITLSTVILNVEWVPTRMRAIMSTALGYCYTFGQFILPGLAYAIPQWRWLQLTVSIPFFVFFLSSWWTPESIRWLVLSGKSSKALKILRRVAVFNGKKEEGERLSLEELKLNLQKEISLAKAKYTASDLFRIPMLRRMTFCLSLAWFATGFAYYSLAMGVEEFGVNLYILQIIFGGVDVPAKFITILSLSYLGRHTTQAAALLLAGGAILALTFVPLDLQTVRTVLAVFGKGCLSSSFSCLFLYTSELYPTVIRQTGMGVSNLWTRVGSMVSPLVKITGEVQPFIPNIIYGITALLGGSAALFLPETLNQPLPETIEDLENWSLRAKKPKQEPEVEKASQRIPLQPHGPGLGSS
The data set can be described thus: Inhibition of OAT3 (unknown origin) expressed in HEK293 cells assessed as reduction of [3H]E-sul substrate uptake at 100 uM by liquid scintillation counting. Format: ADME, cell-based. To be noted: hek293, 100 µM. The procedure, abridged: (§1)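 HEK293 cells transiently transfected with OAT, OATP or OCT plasmid (FuGENE6; 24 h, then 24 h more with sodium butyrate), or stable OCTN1/OCTN2 lines; vector-transfected cells as control. Washed, preincubated 15–60 min at 37 °C in modified Krebs-Henseleit/25 mM HEPES buffer. Uptake of radiolabelled substrate, 100 µM inhibitor. Cells lysed in NaOH and counted by scintillation; counts normalised to medium radioactivity and Lowry protein; vector uptake subtracted.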

A short description of data set [2]: Permeability assessed as human P-glycoprotein-mediated transport across basolateral to apical side expressed in pig LLC-PK1 cells by measuring membrane permeability time by Transwell experiment/liquid scintillation counting. It is filed as ADME, cell-based.
In data set [3] the test system is P-glycoprotein. Kind of data set: Permeability assessed as human P-glycoprotein-mediated transport across apical to basolateral side expressed in pig LLC-PK1 cells at 500 uM by liquid scintillation counting. Format: ADME, cell-based.
The next data set deals with T2, OCTN1 (SLC22A4) (Homo sapiens, UniProt Q9H015).
T2 sequence (Q9H015 whole entry): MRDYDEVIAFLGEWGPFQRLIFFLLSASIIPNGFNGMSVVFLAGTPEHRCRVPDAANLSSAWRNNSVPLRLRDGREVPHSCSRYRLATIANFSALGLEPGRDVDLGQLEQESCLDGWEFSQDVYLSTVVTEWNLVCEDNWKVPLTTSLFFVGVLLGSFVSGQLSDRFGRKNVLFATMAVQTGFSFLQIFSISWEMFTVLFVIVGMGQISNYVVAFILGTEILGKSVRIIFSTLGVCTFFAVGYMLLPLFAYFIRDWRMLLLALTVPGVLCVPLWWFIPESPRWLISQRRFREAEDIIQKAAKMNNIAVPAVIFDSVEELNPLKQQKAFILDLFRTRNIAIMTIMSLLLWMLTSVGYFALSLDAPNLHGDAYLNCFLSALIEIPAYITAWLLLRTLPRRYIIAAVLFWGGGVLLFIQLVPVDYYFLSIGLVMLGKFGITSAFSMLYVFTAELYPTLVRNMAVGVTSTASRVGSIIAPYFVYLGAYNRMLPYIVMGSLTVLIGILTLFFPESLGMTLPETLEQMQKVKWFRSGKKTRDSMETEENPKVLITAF
The data set can be described thus: Inhibition of OCTN1 (unknown origin) expressed in HEK293 cells assessed as reduction of [3H]ergothioneine substrate uptake at 100 uM by liquid scintillation counting. It is filed as cell-based. The note with it: HEK293 cells expressing OCTN1, probe [3H]ergothioneine. An outline of the steps:
as §1

Data set [4] in a line: Protein binding in plasma (unknown origin). Format: ADME, cell-free. The note with it: read-out: PPB (converted).
In data set [5] the target is T3, Solute carrier family 22 member 11 (Homo sapiens, UniProt Q9NSA0).
T3 sequence (Q9NSA0 whole entry): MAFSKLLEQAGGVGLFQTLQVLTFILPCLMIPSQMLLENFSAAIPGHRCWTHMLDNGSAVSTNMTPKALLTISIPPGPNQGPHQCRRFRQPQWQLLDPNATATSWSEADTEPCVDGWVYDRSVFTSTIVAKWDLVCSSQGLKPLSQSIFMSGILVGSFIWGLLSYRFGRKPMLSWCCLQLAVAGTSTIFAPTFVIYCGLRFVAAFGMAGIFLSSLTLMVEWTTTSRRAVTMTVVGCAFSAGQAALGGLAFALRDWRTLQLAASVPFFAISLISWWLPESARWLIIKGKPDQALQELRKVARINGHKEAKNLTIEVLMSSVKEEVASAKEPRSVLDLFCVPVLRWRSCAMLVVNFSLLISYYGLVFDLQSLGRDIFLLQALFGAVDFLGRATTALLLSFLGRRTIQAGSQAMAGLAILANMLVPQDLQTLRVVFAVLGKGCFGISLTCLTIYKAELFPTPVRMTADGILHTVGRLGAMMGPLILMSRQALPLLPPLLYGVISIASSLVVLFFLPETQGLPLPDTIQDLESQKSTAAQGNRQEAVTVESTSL
Kind of data set: Inhibition of OAT4 (unknown origin) expressed in HEK293 cells assessed as reduction of [3H]E-sul substrate uptake at 100 uM by liquid scintillation counting. It is filed as ADME, cell-based. To be noted: hek293, 100 µM. The procedure, abridged: as §1

Data set [6] concerns P-glycoprotein. Kind of data set: Permeability assessed as human P-glycoprotein-mediated transport across apical to basolateral side expressed in pig LLC-PK1 cells by Transwell experiment/liquid scintillation counting. It is filed as ADME, cell-based.
Data set [7] concerns the target T4, Solute carrier family 22 member 6 (Homo sapiens, UniProt Q4U2R8).
T4 sequence (Q4U2R8 whole entry): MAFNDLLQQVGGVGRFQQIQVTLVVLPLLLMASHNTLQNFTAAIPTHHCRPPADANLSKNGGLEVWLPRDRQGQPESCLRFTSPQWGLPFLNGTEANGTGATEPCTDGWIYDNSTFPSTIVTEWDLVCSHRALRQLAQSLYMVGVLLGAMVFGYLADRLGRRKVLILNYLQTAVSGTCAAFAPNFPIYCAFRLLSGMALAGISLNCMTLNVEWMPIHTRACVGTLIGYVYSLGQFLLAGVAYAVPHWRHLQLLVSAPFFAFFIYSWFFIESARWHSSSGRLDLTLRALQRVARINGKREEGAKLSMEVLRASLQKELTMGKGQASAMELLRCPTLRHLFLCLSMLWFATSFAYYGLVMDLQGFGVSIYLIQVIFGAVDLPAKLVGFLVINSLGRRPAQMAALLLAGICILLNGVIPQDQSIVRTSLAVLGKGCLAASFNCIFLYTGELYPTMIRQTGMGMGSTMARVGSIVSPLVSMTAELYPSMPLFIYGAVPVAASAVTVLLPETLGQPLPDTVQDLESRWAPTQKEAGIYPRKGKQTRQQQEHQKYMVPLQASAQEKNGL
The data set can be described thus: Inhibition of OAT1 (unknown origin) expressed in HEK293 cells assessed as reduction of [3H]PAH substrate uptake at 100 uM by liquid scintillation counting. The note with it: hek293, 100 µM. It is filed as ADME, cell-based. The procedure, abridged:
as §1

Data set [8] is described as follows: Permeability assessed as human P-glycoprotein-mediated transport across apical to basolateral side expressed in pig LLC-PK1 cells by measuring membrane permeability time by Transwell experiment/liquid scintillation counting. It is filed as ADME, cell-based.

Each structure is given as a SMILES string.

For `CC#CCn1c(N2CCC[C@@H](N)C2)nc2c1c(=O)n(Cc1nc(C)c3ccccc3n1)c(=O)n2C` [LINAGLIPTIN], the “inhibition (INH)” value is reported as 0% in data set [1], 0% in data set [5] and 1.07% in data set [7]. For the same compound, the Time in [2] stood at 2.71 h; in data set [8], 4.4 h. Further, the Papp A→B at 500 µM in the data set with P-glycoprotein [3] was 26.7 ×10⁻⁶ cm/s. On OCTN1 (SLC22A4), the inhibition at 100 µM was 19.4%. Besides, in data set [4], the fraction unbound was 0.2. Also, the Km in the data set with P-glycoprotein [6] is 220 µM.
